ERp5 inh = blocks human ERp5 reductase activity on insulin; Q15084; ERp5 insulin aggregation, absorbance 650 nm, 90 min; inhibition, % at 9.99 µM; 0.05% of 350,000 active;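 active = mean replicate inhibition above about 25%, with every replicate also reaching it, limit read from the data, passing the limit was not always enough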
CAL PDZ FP-1 = CAL PDZ (human) peptide binding inhibition | inhibition, % at 24.9 µM | 0.92% of 300,000 active | purified CAL PDZ, TMR-peptide fluorescence polarization, 1 h;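 active = mean inhibition of at least 30% with at least half of replicates also reaching 30%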;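 also: 0% = DMSO neutral control and 100% = excess unlabeled competitor peptide PRC23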
RAD52 anneal inh = inhibitors of human RAD52 DNA annealing. recombinant RAD52 DNA annealing, FRET fluorescence. inhibition, % at 18.7 µM. 0.46% of 360,000 active;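 active = every replicate showing at least 50% inhibition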
Target sequence (P43351 whole entry, looked up): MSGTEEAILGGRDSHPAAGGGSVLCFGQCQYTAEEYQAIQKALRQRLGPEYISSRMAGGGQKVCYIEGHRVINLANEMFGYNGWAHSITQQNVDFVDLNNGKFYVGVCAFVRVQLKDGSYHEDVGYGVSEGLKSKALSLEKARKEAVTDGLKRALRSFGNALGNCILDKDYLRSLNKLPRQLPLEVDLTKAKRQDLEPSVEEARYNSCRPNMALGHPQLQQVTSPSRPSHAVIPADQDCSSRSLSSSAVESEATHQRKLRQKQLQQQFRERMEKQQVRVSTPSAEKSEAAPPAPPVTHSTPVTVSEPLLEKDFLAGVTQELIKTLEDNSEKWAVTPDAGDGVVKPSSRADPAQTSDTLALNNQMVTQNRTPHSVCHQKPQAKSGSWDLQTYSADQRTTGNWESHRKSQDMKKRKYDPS
CAL PDZ FP-2 = inhibitors of human CAL PDZ peptide binding; inhibition, % at 20 µM; 0.02% of 330,000 active; Q9HD26; purified CAL PDZ, TMR-peptide fluorescence polarization, 1 h;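 active = highest replicate inhibition of at least 40%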;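 also: plate controls were DMSO neutral control wells for no effect and unlabeled competitor peptide control wells for full effect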
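Material – purified CerCALP PDZ construct · Detection – FP readout, S and P plane fluorescence · Measure – percent inhibition from loss of millipolarization · Controls – unlabelled peptide for full inhibition, DMSO wells as neutral · Probe or stimulus – TMR-labelled reporter peptide T*-PRC34 bound in PDZ groove · Times – 1 h at RT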
RAD54 branch = blocks human RAD54 Holliday junction branch migration; inhibition, % at 10.4 µM; 0.14% of 360,000 active; Q92698; FAM/BHQ fluorescence;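 active = mean normalized replicate activity at least 40 and at least half of replicates scoring 40 or more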;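 also: 0% = median of neutral control wells and 100% = median of positive control wells; inhibitors cause a drop in the FAM fluorescence signal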
PDI turbidity = blocks human protein disulfide isomerase activity; P07237; PDI insulin aggregation turbidity, A650, 90 min; inhibition, % at 10 µM; 0.052% of 350,000 active; AID 588391;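 active = mean inhibition across replicates of 30% or more, whatever share of single replicates reach that level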
* = called active by the depositor; · = no result given; ! = a repeat was not active. Only some compounds are listed: those with a hit (about 1% of all), similar ones and a draw of the others.

SMILES | ERp5 inh | CAL PDZ FP-1 | RAD52 anneal inh | CAL PDZ FP-2 | RAD54 branch | PDI turbidity
Cc1ccc(CNS(=O)(=O)c2ccc(F)c(F)c2)n1C | 2 | -1 | -17 | 1 | -5 | 1
COCCCNC(=O)Cc1ccc(S(=O)(=O)N2CCOCC2)s1 | 1 | 43* | -10 | -1 | -10 | -4
Cc1ccc(S(=O)(=O)N2CCN(C(=O)CN3C(=O)NC(C)(c4ccc5ccccc5c4)C3=O)CC2)cc1 (centres undefined) | 3 | 73* | -13 | -2 | 4 | -1
COc1ccc2c3c(n(C)c2c1)[C@H](CO)N(CC1CCOCC1)CC31CN(CC2CCOCC2)C1 | -6 | · | 0 | · | · | ·
CC(C)CCN1C(=O)c2ccc(C(=O)Nc3cc(C(=O)O)cc(C(=O)O)c3)cc2C1=O | 1 | 33* | -2 | 0 | -7 | 7
COc1ccc2c3c(n(C)c2c1)[C@H](CO)NCC31CN(Cc2ccc(F)cc2)C1 | -3 | · | 62* | · | · | ·
C[C@H](CO)N1C[C@H](C)[C@@H](CN(C)Cc2ccc(C(=O)O)cc2)Oc2ccc(NS(=O)(=O)c3cccs3)cc2CC1=O | 43* | · | 1 | · | · | ·
COc1ccc(CN(C)C[C@H]2Oc3ccc(NS(=O)(=O)c4ccc(OC)cc4)cc3CC(=O)N([C@@H](C)CO)C[C@@H]2C)cc1 | -6 | · | -2 | · | 0 | ·
O=C(Nc1ccc(C(F)(F)F)cc1)N1[C@@H]2CNC[C@H]1C2c1ccc(-c2ccc(F)cc2)cc1 (some centres undefined) | -2 | · | 61* | · | · | ·
CCN(CC)C(=O)c1csc(Nc2cccc3ccccc23)n1 | 4 | -4 | -5 | 0 | -12 | 1
C[C@H](O)C#Cc1cnc2c(c1)C(=O)N([C@H](C)CO)C[C@@H](C)[C@H](CN(C)C(=O)c1ccccc1F)O2 | 1 | · | -14 | · | -6 | ·
CCN(CC)C(=O)COc1ccc(N(C)S(=O)(=O)c2ccc(NC(C)=O)cc2)cc1 | -2 | 71* | -23 | 0 | · | -3
Nc1nc(NCC2CCCO2)nc(Nc2cccc(F)c2)c1[N+](=O)[O-] (centres undefined) | -1 | 79* | -12 | 0 | · | 3
Nc1c(N(CCC2=CCCCC2)C(=O)CCCOc2ccccc2)c(=O)[nH]c(=O)n1Cc1ccccc1 | 2 | 49* | -9 | -1 | 1 | 4
O=C1N[C@H](c2ccccc2)COCn2nncc2CC[C@H]1Cc1ccccc1 | -3 | · | 11 | · | · | ·
O=C(Cc1ccc(Cl)cc1)Nc1ccc(Cl)cn1 | 1 | · | -14 | -1 | 6 | 6
CCOc1ccc(NC(=O)CC2C(=O)N(c3cccc(OC)c3)C(=O)N2CCOC)cc1 (centres undefined) | -7 | 59* | 6 | -2 | 2 | -3
COc1ccc(S(=O)(=O)N2CCOCC2)cc1C(=O)NCC(c1ccccc1)c1ccccc1 | -2 | 42* | -6 | -1 | -10 | -3
O=C(Nc1ccc(C(F)(F)F)cc1)N1C[C@@H]2N[C@H](C1)C2c1ccc(-c2ccccc2)cc1 (some centres undefined) | 4 | · | 79*! | · | · | ·
CCCC(=O)Nc1ccc2c(c1)C(=O)N(C)[C@H]1CC[C@H](CC(=O)OC)O[C@@H]1CO2 | 0 | · | 10 | · | · | ·
COc1ccc(S(=O)(=O)N2Cc3ccccc3CC2C(=O)O)cc1 (centres undefined) | 2 | 0 | -12 | 0 | -9 | 1
COc1ccccc1OCCC(=O)OCC(=O)Nc1ccc(Br)cc1F | 1 | 54* | -17 | -1 | · | 2
O=C(NCC(c1ccco1)N1CCN(c2ccccc2)CC1)C(=O)NC1CCCC1 (centres undefined) | -2 | · | -2 | 0 | -8 | -9
CC(C)CC#Cc1ccc2c(c1)O[C@@H](CN(C)C(=O)c1ccccn1)[C@@H](C)CN([C@@H](C)CO)S2(=O)=O | 45* | · | 17 | · | -9 | ·
CCCn1nc(NS(=O)(=O)c2ccccc2)c2cc3ccccc3nc21 | · | 58* | · | -1 | -4 | 0
SMILES | ERp5 inh | CAL PDZ FP-1 | RAD52 anneal inh | CAL PDZ FP-2 | RAD54 branch | PDI turbidity
CO[C@@H]1CN(C)C(=O)c2ccc(NC(C)=O)cc2OC[C@H](C)N(Cc2ccncc2)C[C@@H]1C | 0 | · | -4 | · | -2 | ·
O=C(NC1CCCC1)C1CCCN(S(=O)(=O)c2ccc(-n3cnnn3)cc2)C1 (centres undefined) | 2 | 33* | -17 | · | 2 | 10
CN1CCCN(C(=O)c2ccc(Cl)cc2)CC1 | 1 | -2 | -7 | 0 | 11 | 2
O=C(O)c1ccc(-c2ccc(OS(=O)(=O)c3ccccc3F)cc2)cc1 | 1 | 45* | -7 | -3 | 13 | 7
NC(=O)CC(NC(=O)Cc1cccc2ccccc12)c1ccc(NCc2ccccc2)c([N+](=O)[O-])c1 (centres undefined) | 4 | -6 | -13 | 1 | -3 | 1
O=C(Nc1ccccc1)c1cccc(NC(=O)c2ccco2)c1 | 4 | -8 | -5 | -2 | 0 | 16
O=C(Nc1cccc(C(F)(F)F)c1)c1ccc(Cn2cc(Br)cn2)o1 | · | 76* | · | -1 | 6 | 0
COC(=O)C1=C(O)/C(=C\c2ccc(OCC(=O)Nc3ccccc3OC)cc2)N=C1C | 7 | 73* | -27 | 0 | 7 | -6
COc1ccc(OCCSc2nc3ccccc3n2CC(=O)O)cc1 | · | 11 | · | -2 | 11 | -3
CCN(CC)CCN1C(=O)C(=O)/C(=C(/O)c2c(C)[nH]c(C(=O)OC)c2C)C1c1cccnc1 (centres undefined) | · | 44* | · | 1 | -21 | -1
CCOCCCNC(=O)N[C@@H](C)C(=O)OC | · | 62* | · | · | -13 | -24
CC(=O)NC(=S)Nc1cc(C(=O)O)ccc1Cl | -4 | 116* | -1 | -1 | · | -1
O=c1cccc2c1c1cc[nH]c3ccc(=O)n2c31 | -4 | 49* | -33 | -1 | 5 | ·
CCCN1[C@@H]2c3ccc(C4=CCCCC4)c(=O)n3C[C@H]1[C@H](CO)[C@H]2C(=O)N1CCOCC1 | -8 | · | 11 | · | -6 | ·
CC1CN(C(=O)c2cccc(S(=O)(=O)Nc3ccccc3Cl)c2)CC(C)O1 (centres undefined) | -1 | -3 | -7 | 0 | 3 | 5
CCC(=O)c1ccc(OCC(=O)OCC(=O)c2cc(C)n(CC3CCCO3)c2C)cc1 (centres undefined) | -5 | -2 | -9 | 1 | -7 | 3
COc1ccc(NS(=O)(=O)c2ccc3oc(=S)[nH]c3c2)cc1 | 4 | 31* | -29 | -1 | · | -5
CCC[C@@H](CN1CCC[C@H]1CN1C(N)=NC[C@@H]1Cc1ccccc1)N1C[C@@H](Cc2ccccc2)N(CCCC2CCCC2)C1=N | · | -4 | · | -4 | 19 | 3
O=C(Nc1ccc2c(c1)OCO2)N[C@@H]1CC[C@H](CCNC(=O)C2CCC2)O[C@@H]1CO | 5 | · | 8 | · | 6 | ·

High-throughput results (PubChem)
